DSG3 Ab inh = human desmoglein-3 autoantibody binding inhibition; binding (percent of control), % at 10 µM; P32926; 310,000 tested, 0.48% active; DSG3-coupled beads, scFv-anti-DSG3-GFP binding, flow cytometry; stronger effect = lower value;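 active means binding more than 3 SD below its plate's average and above zero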;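 further: hits lower antibody fragment binding to DSG3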
Target sequence (P32926 whole entry, looked up, the tested form may be a part): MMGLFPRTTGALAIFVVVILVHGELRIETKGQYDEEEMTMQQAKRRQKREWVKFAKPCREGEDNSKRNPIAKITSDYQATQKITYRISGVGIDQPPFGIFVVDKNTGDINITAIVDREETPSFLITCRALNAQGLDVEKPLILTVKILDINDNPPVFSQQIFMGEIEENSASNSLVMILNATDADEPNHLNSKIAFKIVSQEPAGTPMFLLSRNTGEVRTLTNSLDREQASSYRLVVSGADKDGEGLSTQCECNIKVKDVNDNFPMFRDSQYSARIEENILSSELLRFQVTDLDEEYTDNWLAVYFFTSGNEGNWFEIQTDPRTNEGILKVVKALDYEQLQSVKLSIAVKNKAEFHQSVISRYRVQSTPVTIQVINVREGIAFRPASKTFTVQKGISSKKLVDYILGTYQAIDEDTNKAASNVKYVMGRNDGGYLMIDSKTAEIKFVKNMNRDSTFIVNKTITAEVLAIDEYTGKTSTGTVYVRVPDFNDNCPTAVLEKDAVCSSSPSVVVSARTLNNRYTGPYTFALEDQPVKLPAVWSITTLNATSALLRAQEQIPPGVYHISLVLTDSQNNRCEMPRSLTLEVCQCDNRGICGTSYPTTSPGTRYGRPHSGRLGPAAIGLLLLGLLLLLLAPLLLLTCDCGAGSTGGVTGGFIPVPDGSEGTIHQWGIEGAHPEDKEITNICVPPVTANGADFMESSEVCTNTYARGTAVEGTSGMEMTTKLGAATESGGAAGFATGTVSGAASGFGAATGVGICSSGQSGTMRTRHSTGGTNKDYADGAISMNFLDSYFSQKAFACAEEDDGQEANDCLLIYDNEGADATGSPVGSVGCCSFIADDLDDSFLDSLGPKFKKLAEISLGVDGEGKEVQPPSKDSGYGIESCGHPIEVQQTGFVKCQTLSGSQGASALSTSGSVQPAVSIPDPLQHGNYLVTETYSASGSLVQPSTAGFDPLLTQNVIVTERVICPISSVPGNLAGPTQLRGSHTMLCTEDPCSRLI
Apaf-1 inh = human Apaf-1 inhibition | inhibition, % at 20 µM | O14727 | 330,000 tested, 0.71% active | reconstituted apoptosome caspase-3 activity, DEVD-Rh110 fluorescence; active means inhibition of at least 40% at 20 µM
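detection = Rh110 fluorescence intensity | test system = biochemical Apaf-1 apoptosome reconstitution | also added = cytochrome c and DEVD-Rh110 substrate | schedule = 30 min plus 50 min, RT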
MEKK2 mut-MEK5 = signal of MEK5 binding to mutant human MEKK2 PB1 domain. bead flow cytometry, Alexa488-MEK5 binding to MEKK2 mutant. percent response, % at 10 µM. 290,000 tested, 0.35% active. AID 1530; in the data active means percent response above about 24%, passing the limit was not always enough
MEKK3 PB1 HTS = modulators (inhibitors or enhancers) of MEK5 binding to human MEKK3 PB1 domain; Q99759; bead-based flow cytometry, Alexa488-MEK5 binding to MEKK3; actives lie on both sides; 0 = blocked by unlabeled MEK5, 100 = vehicle; binding response (% of control), % at 10 µM; 290,000 tested, 1.4% active; AID 1529;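 active means binding response more than 3 SD above or below the average of its plate-row segment, actives on both sides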;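 further: Alexa488 bead fluorescence after subtracting the streptavidin-only scavenger bead signal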
MEKK2 WT-MEK5 = raises or lowers MEK5 binding to wildtype human MEKK2 PB1 domain. binding response (% of control), % at 10 µM. 290,000 tested, 1.1% active. bead flow cytometry, Alexa488-MEK5 binding to MEKK2 WT; actives lie on both sides. AID 1531; in the data active means binding response below about 67% or above about 130%
UBC13 inh = human UBC13 polyubiquitination inhibition | P61088 | UBC13 polyubiquitin chain formation, TR-FRET | inhibition, % at 20 µM | 330,000 tested, 0.47% active | AID 485273; in the data active means inhibition above about 45%, passing the limit was not always enough
Casp3 counter = caspase-3 inhibition (UBC13 counter-screen); 1,400 tested, 4% active; inhibition, % at 20 µM; Recombinant caspase-3, Caspase-Glo 3/7 luminescence, 60 min; AID 488856; shares compounds with UBC13 inh;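 active means mean inhibition across replicates above about 26%, limit read from the data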
UBC13 conf = human UBC13 polyubiquitin inhibition, confirmed. shares compounds with UBC13 inh. UBC13 polyubiquitination, TR-FRET, biochemical. inhibition, % at 10 µM. 1,400 tested, 68% active. AID 488859; in the data active means inhibition above about 45%
Numbers stand for hits; 0 = inactive; ? = inconclusive; - = no result given. This is a sample that favours compounds with a hit; in the whole collection about 3.2% have one here.

SMILES	DSG3 Ab inh	Apaf-1 inh	MEKK2 mut-MEK5	MEKK3 PB1 HTS	MEKK2 WT-MEK5	UBC13 inh	Casp3 counter	UBC13 conf
CCc1ccc(O)c(CNCCNCc2cc(CC)ccc2O)c1	0	0	-	-	-	64	0	0
Cc1cc(C)cc(N(C(=O)c2snc(C(N)=O)c2N)C(C(=O)NCC2CCCO2)c2cccs2)c1 (stereo unspecified)	0	0	0	0	0	65.6	0	70.7
COC(=O)Cc1cc(=O)[nH]c(Nc2nc3ccccc3o2)n1	0	0	0	0	0	57.9	0	72.8
Cc1nnc(Sc2cc(NCCCO)c([N+](=O)[O-])c3nonc23)s1	0	-	0	0	0	-	-	-
O=C(Cc1ccc([N+](=O)[O-])cc1)N/N=C/c1ccc([N+](=O)[O-])o1	0	0	0	0	0	0	-	-
COc1cc(C(CCN2CCN(c3ccccc3)CC2)c2c(OC)cc(OC)c3c(C)cc(=O)oc23)cc(OC)c1OC (stereo unspecified)	0	0	0	0	0	0	-	-
O=C(CCCCCN1C(=O)c2ccccc2C1=O)Nc1ccc(S(=O)(=O)N2CCCCC2)cc1	0	0	0	0	0	99.5	0	112.0
COc1cc(NC(=O)c2cc(-c3ccco3)on2)cc(OC)c1OC	0	0	0	0	0	0	-	-
CC(C)c1ccc(NC(=O)C[n+]2ccn(C3=C([O-])c4ccccc4C3=O)c2)cc1	0	0	0	0	0	56.3	0	46.9
O=C(O)C1CC(=O)N(c2ccc(OCc3ccc(Br)cc3)cc2)C1 (stereo unspecified)	0	0	0	0	0	0	-	-
O=S(=O)(c1cc(Br)ccc1Br)N1CCCCCC1	0	0	0	0	0	0	-	-
COc1ccccc1NC(=O)CSc1nc2ccccc2n1C(C)=O	0	0	0	0	0	46	0	0
COc1ccc(CN(C)S(=O)(=O)c2nnc(NC(=O)c3cccc(F)c3)s2)cc1	-	0	0	0	0	0	-	-
COc1cc2ccccc2cc1C(=O)N/N=C/c1cccs1	0	-	-	-	-	-	-	-
CC1CSC(N(C(=O)c2ccc(S(C)(=O)=O)cc2)c2ccc(Cl)cc2)=N1 (stereo unspecified)	0	0	0	0	0	0	-	-
CN(Cc1cnccn1)C(=O)C1CCC(=O)N(CCc2ccc(Cl)cc2)C1 (stereo unspecified)	-	0	0	0	0	0	-	-
Cn1c(=O)c2c(ncn2CC(=O)N/N=C/C=C\c2ccccc2[N+](=O)[O-])n(C)c1=O	-	0	0	0	0	0	-	-
CN1C(=O)C(C)(C)c2cc(S(=O)(=O)N3CCN(c4ccccc4F)CC3)ccc21	0	0	0	0	0	0	-	-
COc1ccccc1C(=O)Nc1c2c(nn1-c1cccc(C)c1C)CS(=O)(=O)C2	32.2	0	0	0	0	46.4	0	0
C#CCOCCOCCOCCNc1nc(N2CCOCC2)nc(N2CCN(C(=O)CCCCCCCCCCNC(=O)[C@H](CO)n3cc(CCCCCN)nn3)CC2)n1	0	43.5	-	-	-	61.5	0	0
O=C1CSC(=S)N1N=Cc1ccc(Cl)s1	0	-	-	-	-	-	-	-
Cc1ccc(OCCCC(=O)NNC(=O)c2ccccn2)cc1	0	0	-	-	-	56.4	0	0
Cc1cccc(C)c1NC(=O)Cn1c(=O)n(CCCC(=O)NC2CCN(Cc3ccccc3)CC2)c(=O)c2ccccc21	0	0	0	0	0	85	0	105
Cc1ccc(C(C(=O)NCC2CCCO2)N(C(=O)c2snc(C(N)=O)c2N)c2ccc3c(c2)OCCO3)cc1 (stereo unspecified)	0	0	0	0	0	56.0	0	79.2
O=C(NCCCn1ccnc1)C1CCN(S(=O)(=O)c2cc([N+](=O)[O-])ccc2Cl)CC1	0	0	-	-	-	82	0	64
SMILES	DSG3 Ab inh	Apaf-1 inh	MEKK2 mut-MEK5	MEKK3 PB1 HTS	MEKK2 WT-MEK5	UBC13 inh	Casp3 counter	UBC13 conf
COc1cccc(CNS(=O)(=O)c2ccc3c(c2)N(C)CCO3)c1	0	0	0	0	0	0	-	-
CCOC(=O)C(=NC1CCS(=O)(=O)C1)NNc1cc(Cl)ccc1Cl (stereo unspecified)	0	0	0	0	0	68	0	57
CC(Sc1nc(C(F)(F)F)nc2ccccc12)C(=O)NC1CCCC1 (stereo unspecified)	0	0	-	-	-	0	-	-
Cc1[nH]n(-c2ccccc2)c(=O)c1N=Nc1ccccc1	0	0	0	0	0	0	-	-
CCOc1ccc(-c2csc(NC(=O)c3cccc(N4C(=O)CCC4=O)c3)n2)cc1	57.3	0	0	0	0	57.8	0	?
CCN(CC)CCOC(=O)c1cccc(OC)c1	0	0	0	0	0	0	-	-
CC(C)n1c(NCc2cc(Cl)ccc2O)nc2ccccc21	0	0	0	0	0	67	0	54
CCc1ccc(OCCNc2cc(N3CCNC(C)C3)ccc2[N+](=O)[O-])cc1 (stereo unspecified)	-	75	-	-	-	68	0	55
Cc1ccc(-n2nc3c(c2NC(=O)c2ccc4c(c2)OCO4)CS(=O)(=O)C3)cc1C	0	0	0	0	0	0	-	-
Cc1c(S(=O)(=O)N2CCN(c3cccc(C(F)(F)F)c3)CC2)c(=O)n(C)c(=O)n1C	0	0	0	0	0	0	-	-
Cc1cc(C(=O)OCC(=O)N2CCC(c3ccccc3)=N2)ccc1[N+](=O)[O-]	0	0	-	-	-	0	-	-
O=C(CCCCn1c(=O)c2ccccc2n(Cc2ccccc2F)c1=O)NC1CCN(Cc2ccccc2)CC1	0	0	0	0	0	100	0	107
CCOc1ccccc1NC(=O)Cn1c(C)cc(COC)c(C#N)c1=O	0	0	0	0	0	0	-	-
Cc1ccccc1N1CCN(C(=O)c2cc(C3CC3)nn2-c2ccccc2)CC1	-	0	-	-	-	0	-	-
CCCCn1cnc2c(SCc3ccccc3F)nc(N)nc21	0	-	-	-	-	-	-	-
Cc1c(C)c2ccc(OCC(=O)Nc3ccccc3C(N)=O)cc2oc1=O	0	0	0	0	0	0	-	-
O=S(=O)(c1cccs1)N1CCN(c2ncccn2)CC1	0	0	0	0	0	0	-	-
COc1ccccc1C(=O)N/N=C(\C)c1ccc(NC(=O)Cc2ccccc2)cc1	0	0	0	0	0	0	-	-
O=C(NN1C(=O)/C(=C/C=C/c2ccco2)SC1=S)c1ccccc1O	0	0	0	0	0	45	0	0
Cc1ccc(CN2CCC(CNC(=O)c3ccc(NC(=O)C4=CSCCO4)cc3)CC2)cc1	0	0	0	0	0	71.6	0	95.9
COc1ccccc1NC(=O)COC(=O)C12CC3CC(CC(Br)(C3)C1)C2	0	0	-	-	-	50	0	0
CCOC(=O)c1ccc(NC(=O)c2nc[nH]c2C(=O)NCCCCCNC(=O)OC(C)(C)C)cc1	0	0	0	0	0	45.3	0	0

Assay outcomes (PubChem)
